Assay results taken from ChEMBL document CHEMBL3867488 (ACS Med Chem Lett, 2016).

Tests used:
[1] = target: Retinoic acid receptor RXR-alpha/oxysterols receptor LXR-beta (Homo sapiens, UniProt P55055); assay: Displacement of [3H]-24,25-epoxycholesterol from human LXRbeta/RXRalpha expressed in baculovirus infected Sf9 cells by scintillation proximity analysis
How it was run: (§1)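 Binding affinity measured using full-length LXRα–RXRα and LXRβ–RXRα heterodimers.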

[2] = target: T1, Oxysterols receptor LXR-beta (Homo sapiens) (UniProt P55055); assay: (§2) Agonist activity at LXR-beta in human whole blood assessed as ABCA1 gene induction by measuring ABCA1 mRNA level after 4 hrs by SYBR-Green dye-based Q-PCR analysis relative to pan agonist 2-(4-(5-(5-cyano-1-(2,4-difluorobenzyl)-6-oxo-4-(trifluoromethyl)-1,6-dihydropyridin-2-yl)thiophen-2-yl)-3-methylphenyl)acetic acid; type: tissue-based
T1 sequence (whole entry): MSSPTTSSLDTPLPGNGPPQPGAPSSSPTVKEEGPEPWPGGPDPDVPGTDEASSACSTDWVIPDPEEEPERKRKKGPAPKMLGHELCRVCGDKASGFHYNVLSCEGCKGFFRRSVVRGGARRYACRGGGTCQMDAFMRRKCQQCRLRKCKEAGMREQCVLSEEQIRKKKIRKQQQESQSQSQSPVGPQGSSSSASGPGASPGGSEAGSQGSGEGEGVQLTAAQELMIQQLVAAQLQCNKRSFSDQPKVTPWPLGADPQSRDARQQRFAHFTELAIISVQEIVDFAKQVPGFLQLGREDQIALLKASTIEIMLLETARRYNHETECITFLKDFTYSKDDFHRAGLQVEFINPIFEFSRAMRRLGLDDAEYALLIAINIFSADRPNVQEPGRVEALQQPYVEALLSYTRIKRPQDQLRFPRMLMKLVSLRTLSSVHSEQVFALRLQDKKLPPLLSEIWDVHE

[3] = target: Retinoic acid receptor RXR-alpha/oxysterols receptor LXR-alpha (Homo sapiens, UniProt Q13133); assay: Displacement of [3H]-24,25-epoxycholesterol from human LXRalpha/RXRalpha expressed in baculovirus infected Sf9 cells by scintillation proximity analysis; how it was run: as §1
Albumin = Albumin (Homo sapiens, UniProt P02768); assay: Binding affinity to human serum albumin at 1 uM measured after 4 hrs by equilibrium dialysis method relative to control; type: ADME; conditions: for PB: isolated protein, 4 h, 1 µM
[4] = Clearance in cynomolgus monkey at 0.2 mg/kg, iv administered as cassette dose by LC/MS/MS analysis; type: ADME, organism-based, Macaca fascicularis; conditions: in vivo
[5] = target: T2, Oxysterols receptor LXR-alpha (Homo sapiens, UniProt Q13133); assay: Agonist activity at human LXR-alpha expressed in African green monkey CV1 cells measured after 18 to 20 hrs by luciferase reporter gene assay; type: cell-based, CV-1
T2 sequence (Q13133 whole entry): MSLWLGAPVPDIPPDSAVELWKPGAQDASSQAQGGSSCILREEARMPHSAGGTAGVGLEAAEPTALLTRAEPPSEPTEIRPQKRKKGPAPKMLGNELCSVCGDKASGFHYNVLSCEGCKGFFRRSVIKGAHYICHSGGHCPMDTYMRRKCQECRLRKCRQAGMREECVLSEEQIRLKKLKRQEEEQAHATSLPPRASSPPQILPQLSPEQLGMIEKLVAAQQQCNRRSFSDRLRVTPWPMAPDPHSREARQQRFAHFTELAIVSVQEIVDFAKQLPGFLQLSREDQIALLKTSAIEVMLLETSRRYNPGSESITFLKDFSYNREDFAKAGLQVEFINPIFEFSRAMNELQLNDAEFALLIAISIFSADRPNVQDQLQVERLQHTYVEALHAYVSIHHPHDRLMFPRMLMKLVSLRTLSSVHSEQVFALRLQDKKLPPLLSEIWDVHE

[6] = target: T1, Oxysterols receptor LXR-beta (Homo sapiens); assay: Agonist activity at human LXR-beta expressed in African green monkey CV1 cells measured after 18 to 20 hrs by luciferase reporter gene assay relative to pan agonist 1-(2,4-difluorobenzyl)-2-oxo-6-(4-phenoxyphenyl)-4-(trifluoromethyl)-1,2-dihydropyridine-3-carbonitrile; type: cell-based; conditions: CV-1
[7] = Half life in cynomolgus monkey at 0.2 mg/kg, iv administered as cassette dose by LC/MS/MS analysis; type: ADME, organism-based, Macaca fascicularis; conditions: in vivo
[8] = target: T3, Oxysterols receptor LXR-beta (Homo sapiens, UniProt P55055); assay: Agonist activity at LXR-beta in human whole blood assessed as ABCA1 gene induction by measuring ABCA1 mRNA level after 4 hrs by SYBR-Green dye-based Q-PCR analysis; type: tissue-based
T3 sequence (P55055 whole entry): T1 sequence (whole entry)

[9] = target: T3, Oxysterols receptor LXR-beta; assay: Agonist activity at LXR-beta in human HeLa cells assessed as induction of ABCA1 by beta-galactosidase/luciferase reporter gene assay; type: cell-based
How it was run: (§3)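 HeLa cells carrying endogenous LXRα and LXRβ receptors, transfected with an ABCA1 LXREx3 reporter construct; agonist-driven reporter induction measured.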

[10] = target: T1, Oxysterols receptor LXR-beta (Homo sapiens); assay: Agonist activity at LXR-beta in human HeLa cells assessed as induction of ABCA1 by beta-galactosidase/luciferase reporter gene assay relative to control; type: cell-based; how it was run: as §3
[11] = target: T2, Oxysterols receptor LXR-alpha; assay: Agonist activity at human LXR-alpha expressed in African green monkey CV1 cells measured after 18 to 20 hrs by luciferase reporter gene assay relative to pan agonist 1-(2,4-difluorobenzyl)-2-oxo-6-(4-phenoxyphenyl)-4-(trifluoromethyl)-1,2-dihydropyridine-3-carbonitrile; type: cell-based; conditions: CV-1, human; read-out: Efficacy
[12] = target: Alpha-1-acid glycoprotein 1 (Homo sapiens, UniProt P02763); assay: Binding affinity to human alpha-1-AGP at 1 uM measured after 4 hrs by equilibrium dialysis method relative to control; type: ADME; conditions: for PB: isolated protein, 4 h, 1 µM; for fraction unbound at 4 h, 1 µM: human alpha-1-acid glycoprotein, read-out: PB
[13] = target: T3, Oxysterols receptor LXR-beta; assay: Agonist activity at human LXR-beta expressed in African green monkey CV1 cells measured after 18 to 20 hrs by luciferase reporter gene assay; type: cell-based, CV-1
[14] = Half life in cynomolgus monkey at 0.25 mg/kg, iv administered as 10 mins infusion by LC/MS/MS analysis; type: ADME, organism-based, Macaca fascicularis; conditions: in vivo
How it was run: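 Cynomolgus monkey intravenous PK, with n = 2 animals at the 0.25 mg/kg dose. Plasma clearance (mL/min/kg) and terminal t1/2 (h) derived from the plasma concentration–time profile.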

[15] = target: T3, Oxysterols receptor LXR-beta; assay: Agonist activity at LXR-beta in human whole blood assessed as ABCG1 gene induction by measuring ABCA1 mRNA level after 4 hrs by SYBR-Green dye-based Q-PCR analysis; type: tissue-based
[16] = Half life in human plasma; type: ADME, cell-free
How it was run: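 Human plasma half-life was obtained from a clinical single ascending dose PK study.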

[17] = target: T1, Oxysterols receptor LXR-beta (Homo sapiens); assay: as §2, with “as ABCG1” for “as ABCA1”; type: tissue-based
[18] = target: T4, Alpha-1-acid glycoprotein (Rattus norvegicus, UniProt P02764); assay: Binding affinity to rat alpha-1-AGP at 1 uM measured after 4 hrs by equilibrium dialysis method relative to control; type: ADME; conditions: rat alpha-1-acid glycoprotein, read-out: PB (converted)
T4 sequence (P02764 whole entry): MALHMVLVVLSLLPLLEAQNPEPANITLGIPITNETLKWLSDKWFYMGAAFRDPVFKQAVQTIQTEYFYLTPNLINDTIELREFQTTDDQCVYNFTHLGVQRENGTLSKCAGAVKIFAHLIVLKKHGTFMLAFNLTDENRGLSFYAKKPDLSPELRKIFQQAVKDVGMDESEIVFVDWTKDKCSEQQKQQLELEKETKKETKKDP

[19] = Half life in cynomolgus monkey at 1 mg/kg, iv administered as 10 mins infusion by LC/MS/MS analysis; type: ADME, organism-based, Macaca fascicularis; conditions: in vivo
[20] = Binding affinity to dog alpha-1-AGP at 1 uM measured after 4 hrs by equilibrium dialysis method relative to control; type: ADME, Canis lupus familiaris; conditions: dog alpha-1-acid glycoprotein, read-out: PB (converted)

Retinoic acid receptor RXR-alpha/oxysterols receptor LXR-beta, sequence (P19793 whole entry, one chain of several): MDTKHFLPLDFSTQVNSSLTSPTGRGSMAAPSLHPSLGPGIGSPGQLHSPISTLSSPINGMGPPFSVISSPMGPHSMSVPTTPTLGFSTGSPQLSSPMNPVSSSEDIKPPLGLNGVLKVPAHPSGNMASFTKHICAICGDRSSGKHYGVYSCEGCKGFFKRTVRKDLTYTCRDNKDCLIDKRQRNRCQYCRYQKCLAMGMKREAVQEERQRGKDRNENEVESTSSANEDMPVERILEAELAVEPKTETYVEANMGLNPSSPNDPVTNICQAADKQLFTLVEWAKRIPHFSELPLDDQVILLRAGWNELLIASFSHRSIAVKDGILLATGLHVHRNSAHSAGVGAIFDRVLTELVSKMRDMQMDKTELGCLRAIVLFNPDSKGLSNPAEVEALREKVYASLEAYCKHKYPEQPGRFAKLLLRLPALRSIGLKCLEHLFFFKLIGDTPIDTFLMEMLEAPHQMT
Retinoic acid receptor RXR-alpha/oxysterols receptor LXR-alpha, sequence (P19793 whole entry, one chain of several): as above
Alpha-1-acid glycoprotein 1, sequence (P02763 whole entry): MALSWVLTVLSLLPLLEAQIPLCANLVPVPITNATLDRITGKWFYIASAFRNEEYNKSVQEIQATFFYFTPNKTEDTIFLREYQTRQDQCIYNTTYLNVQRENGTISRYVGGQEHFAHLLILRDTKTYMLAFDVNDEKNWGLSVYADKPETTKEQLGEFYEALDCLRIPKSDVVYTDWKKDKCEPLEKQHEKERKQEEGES
Albumin, sequence (P02768 whole entry): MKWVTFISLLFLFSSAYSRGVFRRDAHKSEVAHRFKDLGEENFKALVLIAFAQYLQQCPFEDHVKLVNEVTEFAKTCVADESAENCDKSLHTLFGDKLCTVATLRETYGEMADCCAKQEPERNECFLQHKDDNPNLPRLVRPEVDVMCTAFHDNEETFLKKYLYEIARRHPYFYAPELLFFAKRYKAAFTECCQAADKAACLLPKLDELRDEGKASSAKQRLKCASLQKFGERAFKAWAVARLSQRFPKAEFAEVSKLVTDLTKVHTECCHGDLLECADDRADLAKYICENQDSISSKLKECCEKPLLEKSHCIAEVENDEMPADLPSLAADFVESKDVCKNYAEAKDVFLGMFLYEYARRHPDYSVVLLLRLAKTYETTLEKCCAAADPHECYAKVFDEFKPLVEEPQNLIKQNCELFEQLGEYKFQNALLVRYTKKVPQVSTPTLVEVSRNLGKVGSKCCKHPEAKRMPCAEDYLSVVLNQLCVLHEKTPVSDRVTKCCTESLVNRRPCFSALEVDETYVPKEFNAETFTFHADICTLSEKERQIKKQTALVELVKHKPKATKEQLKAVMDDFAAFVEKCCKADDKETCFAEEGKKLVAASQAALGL

Row | Ki [1] [nM] | Efficacy [2] [%] | Ki [3] [nM] | EC50 [5] [nM] | Efficacy [6] [%] | EC50 [8] [nM] | EC50 [9] [nM] | Efficacy [10] [%] | Emax [11] [%] | EC50 [13] [nM] | Structure (SMILES) | also measured
1 | 10 | 47 | 53 | 76 | 83 | 57 | 8 | 43 | 29 | 72 | CC(C)(O)c1cn(-c2ccc(-c3cc(F)c(CO)c(S(C)(=O)=O)c3)cc2)c(C(C)(C)c2ccccc2Cl)n1 | PB (Albumin): 95.5%; clearance [4]: 8.4 mL/min/kg; half-life [7]: 5.6 h; PB [12]: 86.6%
2 | 13 | 17 | 17 | 12 | 67 | 23 | 2 | 9 | 18 | 25 | CC(c1c(Cl)cccc1Cl)c1nc(C(C)(C)O)cn1-c1ccc(-c2cc(F)c(CO)c(S(C)(=O)=O)c2)cc1F (configuration not stated) | –
3 | 11 | 32 | 16 | 99 | 41 | 380 | 18 | 42 | 20 | 170 | CC(C)(O)c1cn(-c2ccc(-c3cccc(S(C)(=O)=O)c3)cc2)c(C(C)(C)c2c(Cl)cccc2Cl)n1 | PB (Albumin): 97.9%; fraction unbound at 4 h, 1 µM [12]: 0.004 to 0.01
4 | 5 | 72 | 31 | 100 | 50 | 300 | 9 | 54 | 39 | 60 | CC(C)(O)c1cn(-c2ccc(-c3ccc(CO)c(S(C)(=O)=O)c3)cc2)c(Cc2ccccc2Cl)n1 | t1/2 [14]: 0.8 h
5 | 13 | 46 | 74 | 110 | 74 | 300 | 12 | 56 | 46 | 170 | CC(C)(O)c1cn(-c2ccc(-c3ccc(CO)c(S(C)(=O)=O)c3)cc2)c(C(C)(C)c2ccccc2Cl)n1 | PB (Albumin): 96.1%; PB [12]: 90.2%
6 | 14 | 33 | 70 | 11 | 86 | 41 | 1 | 30 | 15 | 20 | CC(C)(O)c1cn(-c2ccc(-c3cc(F)c(CO)c(S(C)(=O)=O)c3)cc2F)c(C(C)(C)c2c(F)cccc2Cl)n1 | –
7 | 18 | 35 | 9 | 57 | 79 | 46 | 2 | 29 | 25 | 50 | CC(C)(O)c1cn(-c2ccc(-c3cc(F)c(CO)c(S(C)(=O)=O)c3)cc2F)c(C(C)(C)c2ccccc2Cl)n1 | –
8 | 14 | 28 | 81 | 130 | 68 | 43 | 12 | 15 | 13 | 160 | CC(C)(O)c1cn(-c2ccc(-c3cc(F)c(CO)c(S(C)(=O)=O)c3)cc2)c(C(C)(C)c2ccccc2F)n1 | –
9 | 48 | 16 | 50 | 8 | 51 | 5 | 2 | 12 | 6 | 27 | CC(C)(O)c1cn(-c2ccc(-c3cc(F)c(CO)c(S(C)(=O)=O)c3)cc2Cl)c(C(C)(C)c2c(Cl)cccc2Cl)n1 | –
10 | 40 | 47 | 180 | 120 | 93 | 870 | 21 | 68 | 47 | 220 | CC(O)c1ccc(-c2ccc(-n3cc(C(C)(C)O)nc3C(C)(C)c3ccccc3Cl)cc2)cc1S(C)(=O)=O (configuration not stated) | clearance [4]: 5.6 mL/min/kg; half-life [7]: 5.5 h
11 | 11 | 51 | 75 | 69 | 54 | 42 | 5 | 43 | 17 | 140 | CC(C)(O)c1cn(-c2ccc(-c3cc(F)c(CO)c(S(C)(=O)=O)c3)cc2)c(Cc2c(Cl)cccc2Cl)n1 | –
12 | – | 55 | – | 220 | – | 1200 | 33 | 50 | 38 | – | CC(C)(O)c1cn(-c2ccc(-c3cccc(S(C)(=O)=O)c3)cc2)c(C(C)(C)c2ccccc2Cl)n1 [BMS-779788] | fraction unbound at 4 h, 1 µM (Albumin; human serum albumin, read-out: PB): 0.028 to 0.03; clearance [4]: 2.9 mL/min/kg; half-life [7]: 8.9 h; EC50 [15]: 1100 nM; half-life [16]: 100 to 200 h; fraction unbound at 4 h, 1 µM [12]: 0.001; Efficacy [17]: 60%; fraction unbound at 4 h, 1 µM [18]: 0.08; t1/2 [19]: 7.4 h; fraction unbound at 4 h, 1 µM [20]: 0.02
13 | 6 | 43 | 38 | 30 | 72 | 15 | 3 | 23 | 25 | 42 | CC(C)(O)c1cn(-c2ccc(-c3cc(F)c(CO)c(S(C)(=O)=O)c3)cc2)c(C(C)(C)c2c(Cl)cccc2Cl)n1 | –
